{"source": "PubChem BioAssay AID588438", "about": "(The Scripps Research Institute Molecular Screening Center, 2011)", "assay_in_all_cases": "PAD1-4 enzyme inhibition potency, late-stage follow-up, selectivity assay for PAD4 inhibitor project, biochemical, colorimetric, BAEE substrate, recombinant PAD1-4 (AID 588438)", "key": {"[1]": {"biological_target": "Protein-arginine deiminase type-4 (Homo sapiens) (UniProt Q9UM07)", "sequence (Q9UM07 whole entry, looked up)": "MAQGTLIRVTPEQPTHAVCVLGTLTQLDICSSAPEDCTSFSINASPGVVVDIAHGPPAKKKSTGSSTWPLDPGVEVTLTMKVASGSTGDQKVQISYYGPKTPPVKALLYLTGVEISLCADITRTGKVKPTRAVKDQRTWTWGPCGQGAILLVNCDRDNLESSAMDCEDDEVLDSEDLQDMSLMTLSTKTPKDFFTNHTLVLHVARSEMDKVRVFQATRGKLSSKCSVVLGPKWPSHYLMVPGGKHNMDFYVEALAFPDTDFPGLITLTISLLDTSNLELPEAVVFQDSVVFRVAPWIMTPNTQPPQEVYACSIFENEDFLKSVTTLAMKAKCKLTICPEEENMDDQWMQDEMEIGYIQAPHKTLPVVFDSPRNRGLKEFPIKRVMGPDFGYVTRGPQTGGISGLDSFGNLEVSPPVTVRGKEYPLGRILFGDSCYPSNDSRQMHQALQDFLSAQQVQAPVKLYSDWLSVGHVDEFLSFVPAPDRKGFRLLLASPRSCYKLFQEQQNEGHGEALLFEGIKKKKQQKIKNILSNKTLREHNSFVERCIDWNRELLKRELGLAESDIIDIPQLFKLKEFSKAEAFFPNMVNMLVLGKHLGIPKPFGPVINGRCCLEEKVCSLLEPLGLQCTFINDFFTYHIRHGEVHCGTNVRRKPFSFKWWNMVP", "settings": "recombinant PAD1-4, BAEE citrulline colorimetric absorbance; PAD4", "summary_of_the_method": "(§1)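 Assay system: Recombinant PAD1–4 enzymes | Quantity: PAD1 and PAD4 at 0.2 µM, PAD2 and PAD3 at 0.5 µM | Also added: 10 mM BAEE substrate | Incubation: Enzyme–inhibitor preincubation 15 min, then substrate reaction 15 min, 37 °C | Signal: Citrulline color absorbance at 540 nm | Read-out: Fitted IC50 of remaining activity | Repeats: Duplicate per concentration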"}, "[2]": {"biological_target": "Protein-arginine deiminase type-2 (Homo sapiens) (UniProt Q9Y2J8)", "sequence (Q9Y2J8 whole entry, looked up)": "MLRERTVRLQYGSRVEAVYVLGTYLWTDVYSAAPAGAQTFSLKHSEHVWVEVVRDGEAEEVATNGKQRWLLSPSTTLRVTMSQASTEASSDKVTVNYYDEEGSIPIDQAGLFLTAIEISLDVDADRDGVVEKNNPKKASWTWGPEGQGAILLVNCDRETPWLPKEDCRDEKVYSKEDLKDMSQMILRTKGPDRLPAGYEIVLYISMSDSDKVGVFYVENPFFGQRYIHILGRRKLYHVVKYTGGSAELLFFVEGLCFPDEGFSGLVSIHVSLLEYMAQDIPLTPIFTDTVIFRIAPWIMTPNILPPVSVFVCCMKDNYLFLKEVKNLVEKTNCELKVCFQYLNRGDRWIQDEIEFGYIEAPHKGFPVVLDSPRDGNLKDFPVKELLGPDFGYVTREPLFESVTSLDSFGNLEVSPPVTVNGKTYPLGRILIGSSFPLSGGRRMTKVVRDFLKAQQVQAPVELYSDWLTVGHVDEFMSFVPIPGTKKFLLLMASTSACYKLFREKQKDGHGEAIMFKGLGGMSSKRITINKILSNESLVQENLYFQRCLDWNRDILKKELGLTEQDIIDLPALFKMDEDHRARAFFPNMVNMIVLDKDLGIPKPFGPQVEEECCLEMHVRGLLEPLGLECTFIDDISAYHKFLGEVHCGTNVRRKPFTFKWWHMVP", "settings": "recombinant PAD1-4, BAEE citrulline colorimetric absorbance; PAD2", "summary_of_the_method": "as §1"}, "[3]": {"biological_target": "Protein-arginine deiminase type-1 (Homo sapiens) (UniProt Q9ULC6)", "sequence (Q9ULC6 whole entry, looked up)": "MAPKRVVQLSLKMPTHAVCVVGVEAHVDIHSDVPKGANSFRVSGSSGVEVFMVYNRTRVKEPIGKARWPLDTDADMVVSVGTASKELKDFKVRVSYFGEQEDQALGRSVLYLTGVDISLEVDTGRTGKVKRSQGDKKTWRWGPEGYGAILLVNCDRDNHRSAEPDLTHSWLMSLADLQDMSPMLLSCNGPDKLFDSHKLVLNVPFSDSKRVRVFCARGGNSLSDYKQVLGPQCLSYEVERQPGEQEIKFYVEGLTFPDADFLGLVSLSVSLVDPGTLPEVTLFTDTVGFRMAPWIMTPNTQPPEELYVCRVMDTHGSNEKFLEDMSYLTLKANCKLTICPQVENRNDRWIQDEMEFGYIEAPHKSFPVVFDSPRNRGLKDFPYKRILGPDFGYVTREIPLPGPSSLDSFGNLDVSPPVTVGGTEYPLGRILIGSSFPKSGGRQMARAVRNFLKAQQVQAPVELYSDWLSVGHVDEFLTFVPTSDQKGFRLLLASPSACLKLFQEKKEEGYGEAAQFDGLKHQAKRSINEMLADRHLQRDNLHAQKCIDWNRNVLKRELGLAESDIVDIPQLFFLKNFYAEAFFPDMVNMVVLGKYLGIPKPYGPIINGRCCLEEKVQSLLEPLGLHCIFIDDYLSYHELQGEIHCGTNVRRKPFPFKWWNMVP", "settings": "recombinant PAD1-4, BAEE citrulline colorimetric absorbance; PAD1", "summary_of_the_method": "as §1"}, "[4]": {"biological_target": "Protein-arginine deiminase type-3 (Homo sapiens) (UniProt Q9ULW8)", "sequence (Q9ULW8 whole entry, looked up)": "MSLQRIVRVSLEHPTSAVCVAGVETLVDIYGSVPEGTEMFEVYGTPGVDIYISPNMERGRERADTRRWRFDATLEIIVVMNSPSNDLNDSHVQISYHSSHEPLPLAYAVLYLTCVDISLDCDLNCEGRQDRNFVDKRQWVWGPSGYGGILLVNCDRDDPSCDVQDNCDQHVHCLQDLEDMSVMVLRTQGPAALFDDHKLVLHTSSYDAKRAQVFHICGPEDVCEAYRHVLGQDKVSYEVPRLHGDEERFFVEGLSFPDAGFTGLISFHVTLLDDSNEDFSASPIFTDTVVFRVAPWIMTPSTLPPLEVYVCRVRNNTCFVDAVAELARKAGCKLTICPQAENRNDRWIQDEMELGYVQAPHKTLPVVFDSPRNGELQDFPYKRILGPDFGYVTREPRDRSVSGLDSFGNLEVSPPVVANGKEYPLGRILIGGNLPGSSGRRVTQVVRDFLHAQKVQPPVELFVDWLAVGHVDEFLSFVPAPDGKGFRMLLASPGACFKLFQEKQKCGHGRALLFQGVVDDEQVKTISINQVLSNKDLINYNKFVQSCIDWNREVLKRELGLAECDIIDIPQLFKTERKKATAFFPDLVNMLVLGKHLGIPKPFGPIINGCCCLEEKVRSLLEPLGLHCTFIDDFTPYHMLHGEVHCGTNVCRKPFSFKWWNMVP", "settings": "recombinant PAD1-4, BAEE citrulline colorimetric absorbance; PAD3", "summary_of_the_method": "as §1"}}, "note": "pIC50: −log10 of the molar value. Calls of active or inactive are those of the source.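 The calls were made as follows: active = IC50 of 1 µM or lower against any of the four PAD enzymes tested; inactive = the rest.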"}
{"smiles": "COC(=O)c1cccc(-c2ccc3c(n2)C(=O)C(N)=CC3=O)n1", "values": [{"measurement": "pIC50", "setting": "[1]", "value": 6.06}, {"measurement": "pIC50", "setting": "[2]", "value": 6.38}, {"measurement": "IC50", "setting": "[3]", "value": "inactive"}, {"measurement": "pIC50", "setting": "[4]", "value": 6.48}]}
